Source: PubChem
This excerpt belongs to a sample that is enriched for hits.
GASC1 inh – blocks human GASC-1 (KDM4C) demethylase activity | GST-KDM4C 2-372, H3K9me3 peptide, LANCE TR-FRET | 0.15% of 96,000 active | inhibition, % at 12.5 µM | Q9H3R0 | AID 720574;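 active means mean replicate inhibition above about 25%, with at least 55% of replicates also reaching it, limit read from the data, passing the limit was not always enough; inconclusive means only one of those two conditions met; inactive means neither condition met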
Target sequence (Q9H3R0 2-372 limits assumed): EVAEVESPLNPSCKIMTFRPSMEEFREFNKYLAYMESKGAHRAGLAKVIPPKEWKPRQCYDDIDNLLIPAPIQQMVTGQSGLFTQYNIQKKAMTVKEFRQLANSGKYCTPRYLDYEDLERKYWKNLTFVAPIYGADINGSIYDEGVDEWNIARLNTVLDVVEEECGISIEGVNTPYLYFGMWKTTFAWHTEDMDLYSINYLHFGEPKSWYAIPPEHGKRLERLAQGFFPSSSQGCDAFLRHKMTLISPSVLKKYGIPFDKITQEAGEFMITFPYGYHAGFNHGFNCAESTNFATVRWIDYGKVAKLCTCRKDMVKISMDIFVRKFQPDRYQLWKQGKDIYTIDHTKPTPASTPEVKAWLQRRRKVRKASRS
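material = GST-tagged GASC-1 (JMJD2C) catalytic fragment, aa 2-372 | amount = enzyme final amount 10 nM | medium = HEPES buffer, pH 7.5, plus ascorbate | also added = H3K9me3 peptide substrate, Fe(II), 2-oxoglutarate | dosing = single dose | times = 30 min demethylation and 1 h detection at room temperature | detection = LANCE TR-FRET | read-out basis = Fall in 671/618 emission ratio as inhibition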
T cruzi growth-1 – inhibitors of T. cruzi proliferation; T. cruzi beta-gal in NIH3T3, GalScreen luminescence, 90 h; inhibition, % at 8.34 µM; 5.9% of 77,000 active;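 active means mean inhibition above about 93%, with at least 55% of replicates each passing it, limit read from the data, passing the limit was not always enough; inconclusive means only one of those two conditions holds; inactive means neither condition holds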
IDH1 R132H inh – inhibitors of human IDH1 R132H; inhibition, % at 10 µM; O75874; AID 624101; IDH1 R132H reductase, diaphorase/resazurin fluorescence, 60 min; 0.18% of 70,000 active; in the data active means inhibition above about 34%; inconclusive means no clear call, values can overlap the other calls; inactive means below about 11%;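 further: 0% = DMSO and 100% = no enzyme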
T cruzi growth-2 – inhibitors of T. cruzi proliferation; shares compounds with T cruzi growth-1; T. cruzi beta-gal in NIH3T3, GalScreen luminescence, 90 h; inhibition, % at 8.35 µM; 72% of 5,600 active;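 active means mean replicate inhibition above about 95% and at least 55% of replicates individually reaching it, limit read from the data; inconclusive means only one of the two criteria is met; inactive means neither criterion is met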
T cruzi growth-3 – inhibitors of T. cruzi proliferation. shares compounds with T cruzi growth-1. T. cruzi beta-gal in NIH3T3, GalScreen luminescence, 90 h. inhibition, % at 2.09 µM. 21% of 5,600 active. AID 651740;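 active means mean inhibition above about 95%, with at least 55% of replicates also reaching it, limit read from the data; inconclusive means meets just one of the two conditions; inactive means meets neither condition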;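 further: plate controls were neutral control median for no effect and positive control median for full effect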
3T3 cytotox – NIH/3T3 (mouse) viability loss. shares compounds with T cruzi growth-1. NIH/3T3 viability, CellTiter-Glo ATP luminescence, 90 h. cytotoxicity (signal decrease), % at 8.35 µM. 14% of 5,600 active;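 active means mean signal decrease across replicates above about 35% based on untreated-well scatter, with enough replicates individually passing, limit read from the data; inconclusive means no rule stated though some were filed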;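 further: 0% = median of neutral control wells and 100% = median of positive control wells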
NIH3T3 tox 2 – NIH/3T3 (mouse) viability loss; shares compounds with T cruzi growth-1; NIH/3T3 viability, CellTiter-Glo ATP luminescence, 90 h; inhibition, % at 24.9 µM; 56% of 5,600 active;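 active means mean loss of cell viability signal at or above a set limit, and enough replicates individually reaching it; inconclusive means meets only the mean limit or only the replicate share; inactive means meets neither condition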;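 further: 0% = median of neutral control wells and 100% = median of positive control wells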
Starred values were filed as active, the others as inactive; u = inconclusive; x = no result given.

SMILES	GASC1 inh	T cruzi growth-1	IDH1 R132H inh	T cruzi growth-2	T cruzi growth-3	3T3 cytotox	NIH3T3 tox 2
CN1c2ccc(-c3ccccc3)cc2[C@H]2[C@H](CCN2C(=O)c2ccccc2)[C@@H]1CO	1.4	42.7	x	x	x	x	x
CCC(=O)N1CC[C@H]2[C@@H]1c1cc(-c3ccccc3)ccc1N(C)[C@H]2CO	1.6	45.2	x	x	x	x	x
CC=Cc1ccc2n(c1=O)C[C@H]1[C@H](CO)[C@@H](C(=O)NCc3cccc(OC)c3)N[C@@H]21 (mixture of isomers)	-2.1	11.0	x	x	x	x	x
C[C@@H]1CCCCO[C@@H](CN(C)S(=O)(=O)c2cccs2)[C@H](C)CN([C@H](C)CO)C(=O)c2cc(NC(=O)Nc3ccc(F)cc3)ccc2O1	-4.2	u	x	108.3*	41.5	-15.2	8.4
CNC[C@@H]1OCCCC[C@@H](C)Oc2ccc(NC(=O)Cc3ccccc3)cc2C(=O)N([C@H](C)CO)C[C@@H]1C	-0.9	-11.6	4.0	x	x	x	x
C[C@@H]1CN([C@@H](C)CO)C(=O)Cc2cc(NC(=O)Nc3ccc(C(F)(F)F)cc3)ccc2O[C@@H]1CN(C)C(=O)NC1CCCCC1	-2.1	2.6	-1.3	x	x	x	x
CC(C)C#Cc1ccc2c(c1)O[C@H](CN(C)C(=O)c1cccc(F)c1)[C@@H](C)CN([C@H](C)CO)S2(=O)=O	-0.4	u	-2.7	106.2*	70.6	12.8	u
COc1ccc(C#Cc2ccc3c(c2)O[C@@H](CN(C)S(=O)(=O)c2ccccc2F)[C@H](C)CN([C@@H](C)CO)S3(=O)=O)cc1	-6.0	x	0.4	x	x	x	x
CN1C(=O)c2cc(NC(=O)C3CCCCC3)ccc2OC[C@H]2O[C@@H](CC(=O)NCc3ccccc3F)CC[C@@H]21	0.1	-3.0	x	x	x	x	x
Cc1ccc(S(=O)(=O)N(C)C[C@@H]2OCCCC[C@H](C)Oc3ccc(NC(=O)c4ccccc4)cc3C(=O)N([C@H](C)CO)C[C@@H]2C)cc1	0.3	95.3*	-1.6	104.3*	55.3	-14.2	u
CCCC#Cc1ccc2c(c1)O[C@H](CN(C)Cc1ccccc1)[C@@H](C)CN([C@@H](C)CO)S2(=O)=O	-0.9	x	0.7	x	x	x	x
C[C@H](CO)N1C[C@H](C)[C@H](CN(C)S(=O)(=O)c2cccs2)Oc2ncccc2C1=O	-0.1	88.2	10.9	x	x	x	x
C[C@H]1CN([C@@H](C)CO)C(=O)Cc2cc(N(C)C)ccc2O[C@H]1CN(C)Cc1ccc(Oc2ccccc2)cc1	-1.8	u	-0.1	105.7*	113.7*	19.2	105.9*
COc1ccccc1-c1ccc([C@H]2[C@H](C#N)N(C(=O)C3CCC3)[C@H]2CO)cc1	-0.3	14.9	x	x	x	x	x
Cn1cnc(S(=O)(=O)N2CC[C@@H]3[C@H](CO)Nc4ccc(-c5cccc(F)c5)cc4[C@@H]32)c1	-0.8	93.1	x	x	x	x	x
COc1cccc(-c2ccc([C@H]3[C@@H](CO)N(C(=O)c4ccccn4)[C@H]3C#N)cc2)c1	-6.1	u	x	98.4*	116.9*	-3.5	99.1*
CN(C)C(=O)c1ccc(-c2ccc([C@@H]3[C@@H](CO)N4CCCCN(Cc5cccnc5)C[C@H]34)cc2)cc1	0.4	12.0	x	x	x	x	x
C[C@H]1CN([C@@H](C)CO)C(=O)Cc2cc(NC(=O)Nc3ccc(C(F)(F)F)cc3)ccc2O[C@@H]1CN(C)C(=O)Nc1ccc2c(c1)OCO2	-3.5	x	0.6	x	x	x	x
Cc1ccc(NC(=O)CSc2nc3sc4c(c3c(=O)n2-c2ccccc2)CCCC4)c(C)c1	x	x	0.1	x	x	x	x
CCC(=O)N(C)C[C@H]1Oc2cc(C#CCC3CCCC3)ccc2S(=O)(=O)N([C@H](C)CO)C[C@@H]1C	-1.1	75.4	-0.2	x	x	x	x
COc1ccccc1NC(=O)N[C@@H]1C=C[C@@H](CC(=O)N[C@@H](C)c2ccccc2)O[C@H]1CO	0.6	-12.7	0.0	x	x	x	x
CCCC#Cc1ccc2c(c1)O[C@@H](CN(C)Cc1ccccc1)[C@H](C)CN([C@H](C)CO)S2(=O)=O	-0.2	x	-0.2	x	x	x	x
C[C@H]1CN([C@@H](C)CO)S(=O)(=O)c2ccc(C#CC3CC3)cc2O[C@@H]1CN(C)CC1CCOCC1	-2.8	u	-0.1	103.1*	77.8	14.4	99.4*
COCC#Cc1cnc2c(c1)C(=O)N([C@H](C)CO)C[C@H](C)[C@@H](CN(C)Cc1ccc(-c3ccccc3)cc1)O2	0.3	79.8	x	x	x	x	x
O=C(Nc1ccc(-c2ccccc2)cc1)[C@H]1[C@H](CO)[C@H]2Cn3c(cccc3=O)[C@H]2N1CC1CCCC1	-0.1	x	x	x	x	x	x
SMILES	GASC1 inh	T cruzi growth-1	IDH1 R132H inh	T cruzi growth-2	T cruzi growth-3	3T3 cytotox	NIH3T3 tox 2
N#C[C@@H]1[C@@H](c2ccc(-c3cccc(F)c3)cc2)[C@H](CO)N1S(=O)(=O)c1cccc(F)c1	0.6	99.0*	x	102.4*	82.3	40.9*	106.8*
Cc1ccc(-c2ccc3c(c2)O[C@@H](CN(C)Cc2ccccc2)[C@H](C)CN([C@@H](C)CO)S3(=O)=O)cc1	2.7	115.7*	2.5	98.5*	103.6*	36.5*	103.6*
C[C@H]1CN([C@@H](C)CO)S(=O)(=O)c2ccc(-c3cccnc3)cc2O[C@@H]1CN(C)C(=O)C1CC1	4.4	34.0	2.3	x	x	x	x
Cc1cccc(C)c1Nc1c(CN2C(=O)c3ccccc3C2=O)nc2ccc(Br)cn12	x	x	-1.5	x	x	x	x
CCCN1C[C@H](C)[C@H](OC)CN(C)C(=O)c2ccc(NC(=O)c3ccccc3F)cc2OC[C@H]1C	0.3	23.2	-0.1	x	x	x	x
COc1ccccc1CN1C[C@@H](C)[C@H](OC)CN(C)C(=O)c2ccc(NC(C)=O)cc2OC[C@H]1C	0.2	13.3	-0.4	x	x	x	x
N#C[C@@H]1[C@@H](c2ccc(C#Cc3cccc(F)c3)cc2)[C@@H](CO)N1C(=O)C1CCCC1	-0.7	100.4*	x	107.4*	65.0	8.6	63.6*
Cc1cccc(-c2ccc([C@@H]3[C@@H](CO)N4CCCCN(S(=O)(=O)c5cn(C)cn5)C[C@@H]34)cc2)c1	-0.5	u	x	83.3	-22.4	31.5	81.6*
C[C@@H]1CN([C@@H](C)CO)C(=O)c2c(c3ccccc3n2C)-c2ccccc2CO[C@@H]1CN(C)Cc1cccc2c1OCCCO2	-0.3	x	x	x	x	x	x
CCCC#Cc1ccc2c(c1)O[C@H](CN(C)C(=O)Nc1ccc(OC)cc1)[C@H](C)CN([C@H](C)CO)S2(=O)=O	-0.3	82.5	-3.1	x	x	x	x
O=C(CCN1CCCCC1)N[C@@H]1CC[C@@H](CCNS(=O)(=O)c2ccc(Cl)cc2)O[C@H]1CO	-1.0	24.9	0.4	x	x	x	x
